Measurements taken from ChEMBL document CHEMBL4311973, “Synthesis of cinnamic acid derivatives and leishmanicidal activity against Leishmania braziliensis” (Eur J Med Chem, 2019).
Calls of active or inactive are those of the source. No cut-off for these calls is given here.

What was measured:
RAW264.7 [1] = assay: Cytotoxicity against […] RAW264.7 cells assessed as reduction in cell viability at 10 uM incubated for 48 hrs by resazurin staining based assay; settings: raw264.7, 48 h
In short: (§1)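 RAW 264.7 macrophages treated 48 h with compound in RPMI (final DMSO 0.1%); survival measured by resazurin viability assay. Screening at 10 µM, IC50 range 1–80 µM. Controls amphotericin B 3.125 µg/mL and 0.1% DMSO; three independent experiments in internal quadruplicate.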

Leishmania braziliensis [2] = assay: Antileishmanial activity against Leishmania braziliensis MHOM/BR/75/M2904 promastigotes assessed as reduction in cell viability at 10 uM incubated for 48 hrs by resazurin staining based assay; type: functional, organism-based
In short: (§2)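 Log-phase promastigotes exposed 48 h to compound in RPMI (final DMSO 0.1%); survival read by resazurin relative to DMSO. Screening at 10 µM; IC50 runs at 1–80 µM. Amphotericin B 3.125 µg/mL and 0.1% DMSO as controls; quadruplicate wells, two or three independent experiments; significance by one-way ANOVA with Dunnett post-test.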

Leishmania braziliensis [3] = assay: Antileishmanial activity against Leishmania braziliensis MHOM/BR/75/M2904 amastigotes infected in […] cells assessed as cell viability at 10 uM incubated for 48 hrs by resazurin staining based assay (reference value: 10.71 %); type: functional
[4] = Solubility of compound in 0.1% DMSO by light microscopy; type: physicochemical
In short: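 Compounds taken up in aqueous 5% DMSO, diluted in RPMI to 10 µM (final DMSO 0.1%), and inspected by light microscopy for crystal formation.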

Leishmania braziliensis [5] = assay: Antileishmanial activity against Leishmania braziliensis MHOM/BR/75/M2904 amastigotes infected in […] cells assessed as cell viability at 1 uM incubated for 48 hrs by resazurin staining based assay (reference value: 10.71 %); type: functional
Leishmania braziliensis [6] = assay: Antileishmanial activity against Leishmania braziliensis MHOM/BR/75/M2904 amastigotes infected in […] cells assessed as cell viability at 20 uM incubated for 48 hrs by resazurin staining based assay (reference value: 10.71 %); type: functional
Leishmania braziliensis [7] = assay: Antileishmanial activity against Leishmania braziliensis MHOM/BR/75/M2904 promastigotes assessed as reduction in cell viability incubated for 48 hrs by resazurin staining based assay; type: functional, organism-based; settings: MHOM/BR/75/M2904, 48 h; in short: as §2
RAW264.7 [8] = assay: Cytotoxicity against […] RAW264.7 cells assessed as reduction in cell viability incubated for 48 hrs by resazurin staining based assay; settings: Mus musculus, RAW264.7, 48 h; in short: as §1
Leishmania braziliensis [9] = assay: Antileishmanial activity against Leishmania braziliensis MHOM/BR/75/M2904 amastigotes infected in […] cells assessed as cell viability at 2.5 uM incubated for 48 hrs by resazurin staining based assay (reference value: 10.71 %); type: functional
Leishmania braziliensis [10] = assay: Antileishmanial activity against Leishmania braziliensis MHOM/BR/75/M2904 amastigotes infected in […] cells assessed as cell viability at 5 uM incubated for 48 hrs by resazurin staining based assay (reference value: 10.71 %); type: functional
Leishmania braziliensis [11] = assay: Antileishmanial activity against Leishmania braziliensis MHOM/BR/75/M2904 amastigotes infected in […] cells assessed as cell viability at 40 uM incubated for 48 hrs by resazurin staining based assay (reference value: 10.71 %); type: functional
Leishmania braziliensis [12] = assay: Antileishmanial activity against Leishmania braziliensis MHOM/BR/75/M2904 amastigotes infected in […] cells assessed as cell viability at 30 uM incubated for 48 hrs by resazurin staining based assay (reference value: 10.71 %); type: functional
Leishmania braziliensis [13] = assay: Induction of autophagy in Leishmania braziliensis MHOM/BR/75/M2904 amastigotes infected in […] RAW264.7 cells incubated for 48 hrs by transmission electron microscopy; type: functional, organism-based
In short: (§3)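 Infected macrophage cultures treated with compound or DMSO control, then examined by transmission electron microscopy for parasite morphology within parasitophorous vacuoles (lobulation, multimembrane vesicles, chromatin fragments).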

Leishmania braziliensis [14] = assay: Antileishmanial activity against Leishmania braziliensis MHOM/BR/75/M2904 amastigotes infected in […] cells assessed as cell viability at 80 uM incubated for 48 hrs by resazurin staining based assay (reference value: 10.71 %); type: functional
[15] = Selectivity index, ratio of IC50 of cytotoxicity against […] RAW264.7 cells to IC50 of antileishmanial activity against Leishmania braziliensis MHOM/BR/75/M2904 amastigotes infected in […] RAW264.7 cells; type: toxicity, cell-based; settings: read-out: Ratio IC50
In short: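 Selectivity index from IC50 on RAW 264.7 macrophages over IC50 against intracellular amastigotes, both after 48 h by resazurin.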

Leishmania braziliensis [16] = assay: Cell cycle arrest in Leishmania braziliensis MHOM/BR/75/M2904 amastigotes infected in […] cells assessed as lobulated cell bodies incubated for 48 hrs by transmission electron microscopy; type: functional, organism-based; in short: as §3
Leishmania braziliensis [17] = assay: Antileishmanial activity against Leishmania braziliensis MHOM/BR/75/M2904 amastigotes infected in […] cells assessed as reduction in cell viability incubated for 48 hrs by resazurin staining based assay; type: functional, organism-based; settings: MHOM/BR/75/M2904, RAW264.7, 48 h
Leishmania braziliensis [18] = assay: Induction of apoptosis in Leishmania braziliensis MHOM/BR/75/M2904 amastigotes infected in […] RAW264.7 cells incubated for 48 hrs by transmission electron microscopy; type: functional, organism-based; in short: as §3
RAW264.7 [19] = assay: Cytotoxicity against […] RAW264.7 cells assessed as reduction in cell viability at 3.125 ug/ml incubated for 48 hrs by resazurin staining based assay; settings: raw264.7, 48 h; in short: as §1

Row | SMILES | Activity (RAW264.7 [1]) | Activity (Leishmania braziliensis [2]) | Activity (Leishmania braziliensis [3]) | other results
1 | O=C(/C=C/c1ccccc1)OCc1cn(Cc2ccc(F)cc2)nn1 | Non-Toxic | inactive | 59.1% | –
2 | O=C(/C=C/c1ccccc1)OCc1cn(Cc2ccc(Br)cc2)nn1 | – | – | – | solubility [4]: Insoluble
3 | O=C(/C=C/c1ccc(Br)cc1)Oc1ccc2c(c1)C(=O)OC2 | Non-Toxic | Active | 50.14% | –
4 | O=C(/C=C/c1ccccc1)OCc1cn(Cc2ccccc2)nn1 | Non-Toxic | inactive | 19.91% | –
5 | O=C(/C=C/c1ccccc1)OCCCc1cn(Cc2ccc(F)c(F)c2)nn1 | Non-Toxic | – | 47.85% | –
6 | O=C(/C=C/c1ccccc1)OCCCc1cn(Cc2ccc(Cl)cc2)nn1 | Non-Toxic | Active | 49.01% | –
7 | O=C(/C=C/c1ccccc1)OCCCc1cn(Cc2cc(Cl)ccc2Cl)nn1 | Non-Toxic | Active | 45.74% | –
8 | O=C(/C=C/c1ccccc1)OCc1cn(Cc2c(Cl)cc(Cl)cc2Cl)nn1 | Non-Toxic | inactive | 70.38% | –
9 | COc1ccc(Cn2cc(COC(=O)/C=C/c3ccccc3)nn2)cc1 | Non-Toxic | inactive | 76% | –
10 | O=C(/C=C/c1ccccc1)OCCCc1cn(Cc2ccc(I)cc2)nn1 | Non-Toxic | Active | 52.07% | –
11 | O=C(/C=C/c1ccccc1)OCCCc1cn(Cc2ccccc2Br)nn1 | Non-Toxic | – | 57.32% | –
12 | O=C(/C=C/c1ccccc1)OCCCc1cn(Cc2ccccc2)nn1 | Non-Toxic | Active | 39.73% | –
13 | O=C(/C=C/c1ccccc1)OCc1cn(Cc2ccc([N+](=O)[O-])cc2)nn1 | – | – | – | solubility [4]: Insoluble
14 | O=C(/C=C/c1ccccc1)OCCCc1cn(Cc2ccc(F)cc2)nn1 | Non-Toxic | – | 67.84% | –
15 | O=C(/C=C/c1ccccc1)OCCCc1cn(Cc2ccc(OC(F)(F)F)cc2)nn1 | Non-Toxic | Active | 65.84% | –
16 | O=C(/C=C/c1ccccc1)OCc1cn(Cc2ccc(OC(F)(F)F)cc2)nn1 | Non-Toxic | inactive | 77.39% | –
17 | O=C(/C=C/c1ccc(Cl)cc1)Oc1ccc2c(c1)C(=O)OC2 | – | – | – | solubility [4]: Insoluble

Row | SMILES | Activity (RAW264.7 [1]) | Activity (Leishmania braziliensis [2]) | Activity (Leishmania braziliensis [3]) | other results
18 | O=C(/C=C/c1ccccc1)OCc1cn(Cc2ccc(F)c(F)c2)nn1 | Non-Toxic | inactive | 68.6 - 86.32% | Activity (Leishmania braziliensis [5]): 85.4%; Activity (Leishmania braziliensis [6]): 79.77%; IC50 (Leishmania braziliensis [7]): 3.05 µM; IC50 (RAW264.7 [8]): > 80 µM; Activity (Leishmania braziliensis [9]): 83.08%; Activity (Leishmania braziliensis [10]): 98.18%; Activity (Leishmania braziliensis [11]): 72.41%; Activity (Leishmania braziliensis [12]): 95.13%
19 | COc1cc(/C=C/C(=O)Oc2ccc3c(c2)C(=O)OC3)cc(OC)c1OC | Non-Toxic | Active | 64.46 - 80.47% | Activity (Leishmania braziliensis [13]): Active; Activity (Leishmania braziliensis [6]): 19.71%; Activity (Leishmania braziliensis [14]): 35.51%; IC50 (Leishmania braziliensis [7]): 7.58 µM; IC50 (RAW264.7 [8]): > 80 µM; selectivity ratio [15]: > 9.67; Activity (Leishmania braziliensis [9]): 74.54%; Activity (Leishmania braziliensis [10]): 79.72%; Activity (Leishmania braziliensis [16]): Active; IC50 (Leishmania braziliensis [17]): 8.27 µM; Activity (Leishmania braziliensis [11]): 46.33%; Activity (Leishmania braziliensis [18]): Active; Activity (Leishmania braziliensis [12]): 47.12%
20 | COc1ccc(/C=C/C(=O)Oc2ccc3c(c2)C(=O)OC3)cc1 | – | – | – | solubility [4]: Insoluble
21 | O=C(/C=C/c1ccccc1)OCc1cn(Cc2cc(Cl)ccc2Cl)nn1 | Non-Toxic | inactive | 78.98% | –
22 | O=C(/C=C/c1ccc([N+](=O)[O-])cc1)Oc1ccc2c(c1)C(=O)OC2 | Non-Toxic | – | 59.54% | –
23 | O=C(/C=C/c1ccc(F)cc1)Oc1ccc2c(c1)C(=O)OC2 | Non-Toxic | Active | 43.87% | –
24 | O=C(/C=C/c1ccccc1)OCc1cn(Cc2ccccc2Br)nn1 | Non-Toxic | inactive | 80.12% | –
25 | O=C(/C=C/c1ccccc1)OCc1cn(Cc2ccc(Cl)cc2)nn1 | – | – | – | solubility [4]: Insoluble
26 | O=C(/C=C/c1ccccc1)OCCCc1cn(Cc2ccc(Br)cc2)nn1 | Non-Toxic | Active | 45.1% | –
27 | O=C(/C=C/c1ccccc1)OCc1cn(Cc2ccc(C(F)(F)F)cc2)nn1 | – | – | – | solubility [4]: Insoluble
28 | O=C(/C=C/c1ccccc1)OCCCc1cn(Cc2ccc([N+](=O)[O-])cc2)nn1 | Non-Toxic | Active | 20.58% | –
29 | COc1ccc(Cn2cc(CCCOC(=O)/C=C/c3ccccc3)nn2)cc1 | Non-Toxic | – | 60.48% | –
30 | O=C(/C=C/c1ccccc1)OCCCc1cn(Cc2ccc(C(F)(F)F)cc2)nn1 | Non-Toxic | Active | 69.24% | –
31 | C[C@@H]1[C@H](O)[C@@H](C)/C=C/C=C/C=C/C=C/C=C/C=C/C=C/[C@H](O[C@@H]2O[C@H](C)[C@@H](O)[C@H](N)[C@@H]2O)C[C@@H]2O[C@](O)(C[C@@H](O)C[C@@H](O)[C@H](O)CC[C@@H](O)C[C@@H](O)CC(=O)O[C@H]1C)C[C@H](O)[C@H]2C(=O)O [AMPHOTERICIN B] | – | – | 98.25% | Activity (RAW264.7 [19]): Non-Toxic
32 | O=C(/C=C/c1ccccc1)OCCCc1cn(Cc2ccccc2F)nn1 | Non-Toxic | – | 19.67% | –
33 | O=C(/C=C/c1ccccc1)OCc1cn(Cc2ccc(I)cc2)nn1 | – | – | – | solubility [4]: Insoluble
